≈ marks a conversion by molar mass, not a printed value. Calls of active or inactive are those of the source. The rule behind the calls is not given here.
Key:
[1] = system: Mycobacterium tuberculosis variant bovis BCG; assay: Bactericidal activity against Mycobacterium bovis BCG ATCC 35734 at 4 times MIC90 measured up to 48 hrs by time kill assay relative to control; format: functional
Procedure, shortened: (§1)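 Samples taken at 6, 12, 24 and 48 h, diluted and plated on 7H10 agar for CFU. Three independent biological replicates.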

[2] = system: Mycobacterium tuberculosis variant bovis BCG; assay: Antimycobacterial activity against Mycobacterium bovis BCG ATCC 35734 after 5 days by broth dilution method; format: functional; settings: ATCC 35734, 120 h
[3] = system: Mycobacterium tuberculosis variant bovis BCG; assay: Bactericidal activity against Mycobacterium bovis BCG ATCC 35734 assessed as 1000 fold reduction in CFU after 5 days; format: functional; settings: ATCC 35734, 120 h, read-out: MBC99.9
Procedure, shortened: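 BCG ran 5 days at 37°C, 110 rpm; H37Rv ran 7 days at 37°C, 80 rpm. CFU counted on 7H10 agar. MBC99.9 is the 1000-fold CFU reduction versus inoculum at time zero. Average of 2 or more determinations.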

[4] = system: Mycobacterium tuberculosis variant bovis BCG; assay: Antimycobacterial activity against Mycobacterium bovis BCG ATCC 35734 after 5 days in absence of glycerol by broth dilution method; format: functional; settings: ATCC 35734, 120 h
[5] = system: Mycobacterium tuberculosis variant bovis BCG; assay: Antimycobacterial activity against Mycobacterium bovis BCG ATCC 35734 after 5 days in presence of 10% FBS by broth dilution method; format: functional; settings: ATCC 35734, 120 h
[6] = system: Mycobacterium tuberculosis variant bovis BCG; assay: Bactericidal activity against Mycobacterium bovis BCG ATCC 35734 at 4 times MIC90 measured at 48 hrs by time kill assay relative to control; format: functional, organism-based; procedure, shortened: as §1
[7] = system: Cell membrane; assay: Induction of cell membrane permeabilization in Mycobacterium bovis BCG ATCC 35734 at 4 times MIC90 after 12 hrs by SYTO9/propidium iodide staining-based fluorescence assay; settings: Mycobacterium tuberculosis variant bovis BCG
Procedure, shortened: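 At each time point cells were washed into 0.9% NaCl at OD600 = 0.5 and stained with SYTO 9 and PI for 15 min at 37°C in the dark. Green (488/530 nm) and red (488/630 nm) fluorescence read. G/R ratio scaled between drug-free (0%) and 5% SDS (100%). Three biological replicates.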

[8] = system: Cell membrane; assay: Disruption of cell membrane potential in Mycobacterium bovis BCG ATCC 35734 at 4 times MIC90 after 4 hrs by DiOC2 dye-based fluorescence assay; settings: Mycobacterium tuberculosis variant bovis BCG
Procedure, shortened: (§2)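 Controls were rifampicin 0.08 μM (negative) and CCCP 100 μM (positive). Membrane potential tracked by DiOC2 red/green fluorescence ratio over minutes–hours and days 1–5, versus drug-free cultures. 2–3 independent biological replicates.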

[9] = system: Cell membrane; assay: Disruption of cell membrane potential in Mycobacterium bovis BCG ATCC 35734 at 4 times MIC90 after 3 days by DiOC2 dye-based fluorescence assay; settings: Mycobacterium tuberculosis variant bovis BCG; procedure, shortened: as §2
[10] = system: Cell membrane; assay: Disruption of cell membrane potential in Mycobacterium bovis BCG ATCC 35734 at 0.08 uM after 20 mins to 5 days by DiOC2 dye-based fluorescence assay; settings: Mycobacterium tuberculosis variant bovis BCG; procedure, shortened: as §2
[11] = system: Cell membrane; assay: Disruption of cell membrane potential in Mycobacterium bovis BCG ATCC 35734 at 100 uM after 20 mins to 5 days by DiOC2 dye-based fluorescence assay; settings: Mycobacterium tuberculosis variant bovis BCG; procedure, shortened: as §2

SMILES	MIC50 [2] [µM]	MIC90 [2] [µM]	MBC [3] [µM]	MIC50 [4] [µM]	MIC50 [5] [µM]	also measured
NNC(=O)c1ccncc1 [ISONIAZID]	–	–	–	–	–	fold change (FC) [1]: >100
CCCCCCCCn1cc(CN2CCC3(CC2)OCCO3)c2ccc(OC)cc21	2 (≈ 0.829 µg/mL)	4 (≈ 1.66 µg/mL)	3 to 6 (≈ 1.24 to 2.49 µg/mL)	1.6 (≈ 0.663 µg/mL)	1.1	Activity [6]: inactive
CCCCCCCCn1cc(CN2CCC3(CC2)OCCCS3)c2ccc(OC)cc21	0.4 (≈ 0.178 µg/mL)	0.8 (≈ 0.356 µg/mL)	0.4 to 1.6 (≈ 0.178 to 0.711 µg/mL)	0.41 (≈ 0.182 µg/mL)	0.6	Activity [7]: Active; fold change (FC) [1]: >100
CCCCCCCCn1cc(CN2CCC3(CC2)OCCCO3)c2ccc(OC)cc21	0.3 (≈ 0.129 µg/mL)	0.8 (≈ 0.343 µg/mL)	0.8 to 1.6 (≈ 0.343 to 0.686 µg/mL)	0.35 (≈ 0.15 µg/mL)	0.33	fold change (FC) [1]: >100
CCCCCCCCn1cc(CN2CCC3(CC2)SCCS3)c2ccc(OC)cc21	0.5 (≈ 0.223 µg/mL)	0.8 (≈ 0.357 µg/mL)	0.8 to 1.6 (≈ 0.357 to 0.715 µg/mL)	0.27 (≈ 0.121 µg/mL)	0.28	–
CCCCCCCCn1cc(CN2CCC3(CC2)SCCCS3)c2ccc(OC)cc21	0.4 (≈ 0.184 µg/mL)	0.8 (≈ 0.369 µg/mL)	0.8 to 1.6 (≈ 0.369 to 0.737 µg/mL)	0.43 (≈ 0.198 µg/mL)	0.48	–
CCCCCCCCn1cc(CN2CCCCCC2)c2c(F)cccc21	–	–	–	–	–	Activity [8]: inactive; Activity [9]: Active
CO[C@H]1/C=C/O[C@@]2(C)Oc3c(C)c(O)c4c(O)c(c(/C=N/N5CCN(C)CC5)c(O)c4c3C2=O)NC(=O)/C(C)=C\C=C\[C@H](C)[C@H](O)[C@@H](C)[C@@H](O)[C@@H](C)[C@H](OC(C)=O)[C@@H]1C	–	–	–	–	–	Activity [10]: inactive
N#CC(C#N)=NNc1cccc(Cl)c1	–	–	–	–	–	Activity [11]: Active
CCCCCCCCn1cc(CN2CCCC3(CC2)OCCCS3)c2ccc(OC)cc21 (stereo not drawn)	0.5 (≈ 0.229 µg/mL)	1 (≈ 0.459 µg/mL)	–	–	–	–
CCCCCCCCn1ccc2cccc(OCCCN3CCCC3)c21	10 (≈ 3.57 µg/mL)	22 (≈ 7.84 µg/mL)	–	–	–	–
CCCCCCCCn1ccc2cc(OCCCN3CCCCC3)ccc21	13 (≈ 4.82 µg/mL)	40 (≈ 14.8 µg/mL)	–	–	–	–
CCCCCCCCn1cc(CNCC2CC3CCC2C3)c2ccc(OC)cc21 (stereo not drawn)	1.1 (≈ 0.436 µg/mL)	1.9 (≈ 0.754 µg/mL)	–	–	–	–
CCCCCCCCn1cc(CN2CCCC3(C2)CC3(F)F)c2ccc(OC)cc21 (stereo not drawn)	13 (≈ 5.44 µg/mL)	25 (≈ 10.5 µg/mL)	–	–	–	–
COc1ccc2c(CN3CCC4(CC3)OCCCO4)cn(CCCCOc3ccccc3)c2c1	11 (≈ 5.11 µg/mL)	25 (≈ 11.6 µg/mL)	–	–	–	–
CCCCCCCCn1cc(CN2CCC3(CC2)OCCS3)c2ccc(OC)cc21	0.6 (≈ 0.258 µg/mL)	0.8 (≈ 0.345 µg/mL)	0.8 to 1.6 (≈ 0.345 to 0.689 µg/mL)	0.37 (≈ 0.159 µg/mL)	0.32	–
CCCCCCCCn1cc(CN2CCC3(CC2)OCCCO3)c2cc([N+](=O)[O-])ccc21	7 (≈ 3.11 µg/mL)	18 (≈ 7.98 µg/mL)	–	–	–	–

— ChEMBL document CHEMBL4145615, “Indolyl Azaspiroketal Mannich Bases Are Potent Antimycobacterial Agents with Selective Membrane Permeabilizing Effects and in Vivo Activity” (J Med Chem, 2018)
